From ChEMBL document CHEMBL3853286, “Screening and Biological Effects of Marine Pyrroloiminoquinone Alkaloids: Potential Inhibitors of the HIF-1α/p300 Interaction” (J Nat Prod, 2016)
The source made the active and inactive calls. The rule behind the calls is not given here.

Experiments:
[1] = Cytotoxicity against human HCT116 cells measured after 48 hrs under hypoxic condition by CCK8 assay; assay type: functional, cell-based; settings: HCT-116, 48 h
Method in brief: (§1)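 HCT 116 cells in McCoy's 5A with 10% FBS, seeded 10 000 cells/well. After 24 h, treated with compound (0.05−50 μM), tirapazamine positive control or DMSO (0.5%, v/v). Incubated 18 h or 48 h at 0.5% O2, then CCK-8 for 2 h at 37 °C with absorbance at 450 nm. Percent viability relative to DMSO controls. Quadruplicate wells, triplicate experiments.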

[2] = target: T1, Hypoxia-inducible factor 1-alpha (Homo sapiens, UniProt Q16665); assay: Inhibition of hypoxia-induced HIF1alpha transcriptional activity in human HCT116 cells at 0.1 to 10 uM measured after 18 hrs by hypoxia response element-driven dual luciferase reporter gene assay relative to hypoxia control; assay type: cell-based; settings: HCT-116
Method in brief: (§2)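 HCT 116 cells seeded 50 000/well and cotransfected (Lipofectamine 2000) with 100 ng pGL4.42 HRE-firefly luciferase and 10 ng pRL-TK Renilla. After 24 h, treated in 0.1% FBS medium with compound (0.01−10 μM), chetomin (0.5 μM) or tirapazamine (25 μM). Incubated 18 h at 0.5% O2 or normoxia. HRE:TK ratio normalized to hypoxic DMSO control. Wilcoxon test with Hochberg correction.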
Target sequence in this assay (Q16665 whole entry, looked up): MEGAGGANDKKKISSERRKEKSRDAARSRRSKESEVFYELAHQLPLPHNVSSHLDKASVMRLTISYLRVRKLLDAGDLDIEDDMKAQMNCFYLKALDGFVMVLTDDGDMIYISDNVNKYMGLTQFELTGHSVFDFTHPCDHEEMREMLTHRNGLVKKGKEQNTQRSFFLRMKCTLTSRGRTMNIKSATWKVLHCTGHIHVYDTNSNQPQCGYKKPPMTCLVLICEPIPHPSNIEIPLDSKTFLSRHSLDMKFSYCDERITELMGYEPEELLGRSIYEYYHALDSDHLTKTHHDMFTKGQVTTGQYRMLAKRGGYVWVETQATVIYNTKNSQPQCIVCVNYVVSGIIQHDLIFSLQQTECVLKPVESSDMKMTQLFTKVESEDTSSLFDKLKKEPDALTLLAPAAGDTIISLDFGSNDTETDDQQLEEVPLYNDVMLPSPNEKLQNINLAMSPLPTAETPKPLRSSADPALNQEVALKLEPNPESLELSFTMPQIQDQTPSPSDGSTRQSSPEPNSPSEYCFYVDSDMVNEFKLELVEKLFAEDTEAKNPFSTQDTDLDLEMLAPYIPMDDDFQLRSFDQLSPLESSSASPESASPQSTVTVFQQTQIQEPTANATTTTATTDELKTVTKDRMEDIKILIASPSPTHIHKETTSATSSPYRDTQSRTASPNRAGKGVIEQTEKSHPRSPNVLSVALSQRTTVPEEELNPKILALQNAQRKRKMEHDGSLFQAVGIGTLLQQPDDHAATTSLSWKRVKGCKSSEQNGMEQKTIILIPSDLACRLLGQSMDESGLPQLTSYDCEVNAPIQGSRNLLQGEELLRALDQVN

[3] = target: T1, Hypoxia-inducible factor 1-alpha; assay: Inhibition of hypoxia-induced HIF1alpha transcriptional activity in human LNCAP cells assessed as compound concentration causing inhibition of transcriptional activity measured after 18 hrs by hypoxia response element-driven dual luciferase reporter gene assay relative to hypoxia control; assay type: cell-based
Method in brief: (§3)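 LNCaP cells seeded 15 000/well and cotransfected (Lipofectamine 3000) with 10 ng pGL4.42 HRE-luciferase and 1 ng pRL-TK. After 24 h, treated in phenol-free RPMI-1640 with 0.1% charcoal-stripped FBS containing compound (0.1, 1, 10 μM). Incubated 18 h at 1% O2. Dual-luciferase HRE:TK ratio normalized to hypoxic DMSO control. Quadruplicate wells, triplicate experiments, Wilcoxon test with Hochberg correction.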
Target sequence in this assay (Q16665 whole entry, looked up): as above

[4] = target: T1, Hypoxia-inducible factor 1-alpha; assay: Displacement of GST-tagged p300-CH1 domain (323 to 423 residues) from synthetic biotinylated HIF-1alpha C-TAD domain (786 to 826 residues) (unknown origin) measured after overnight incubation by fluorescence analysis
Method in brief: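 Cell-free protein–protein displacement assay. The p300 CH1 domain is displaced from the HIF-1α C-TAD, which is immobilized on streptavidin-coated plates. IC50 values derived.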
Target sequence in this assay (Q16665 whole entry): as the sequence (Q16665 whole entry, looked up) above

[5] = Cytotoxicity against human LNCAP cells measured after 18 hrs under hypoxic condition by CCK8 assay; assay type: functional, cell-based
Method in brief: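 LNCaP cells in phenol-free RPMI-1640 with 10% FBS, seeded 15 000 cells/well. After 24 h, exposed to compound (0.1−10 μM), tirapazamine or DMSO (0.5%, v/v) for 18 h at 1% O2. CCK-8 absorbance read at 450 nm after 2 h at 37 °C and normalized to DMSO controls to give percent viability. Quadruplicate wells, triplicate experiments.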

[6] = target: T1, Hypoxia-inducible factor 1-alpha; assay: Inhibition of HIF1alpha in human LNCAP cells assessed as hypoxia-induced VEGF secretion at 0.5 uM measured after 18 hrs under hypoxic conditions by ELISA
Target sequence in this assay (Q16665 whole entry, looked up): as above

[7] = target: T1, Hypoxia-inducible factor 1-alpha; assay: Inhibition of hypoxia-induced HIF1alpha transcriptional activity in human LNCAP cells at 0.1 to 10 uM measured after 18 hrs by hypoxia response element-driven dual luciferase reporter gene assay relative to hypoxia control; assay type: cell-based; method in brief: as §3
Target sequence in this assay (Q16665 whole entry, looked up): as above

[8] = Cytotoxicity against human COLO205 cells measured after 48 hrs under hypoxic condition by CCK8 assay; assay type: functional, cell-based; settings: COLO 205, 48 h
Method in brief: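 COLO 205 cells in RPMI-1640 with 10% FBS, seeded 15 000 cells/well. After 24 h, treated with fresh medium holding compound (0.001−10 μM), tirapazamine positive control or DMSO (0.5%, v/v). Incubated 48 h at 0.5% O2, then CCK-8 added for 2 h at 37 °C and absorbance read at 450 nm. Viability normalized to DMSO controls. Quadruplicate wells, triplicate experiments.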

[9] = Cytotoxicity against human HCT116 cells measured after 18 hrs under hypoxic condition by CCK8 assay; assay type: functional, cell-based; settings: HCT-116, 18 h; method in brief: as §1
[10] = target: T1, Hypoxia-inducible factor 1-alpha; assay: Inhibition of hypoxia-induced HIF1alpha transcriptional activity in human HCT116 cells assessed as compound concentration causing inhibition of transcriptional activity measured after 18 hrs by hypoxia response element-driven dual luciferase reporter gene assay relative to hypoxia control; assay type: cell-based; settings: HCT-116; method in brief: as §2
Target sequence in this assay (Q16665 whole entry, looked up): as above

[11] = target: T1, Hypoxia-inducible factor 1-alpha; assay: Inhibition of HIF1alpha in human LNCAP cells assessed as hypoxia-induced VEGF secretion at 0.25 to 1 uM measured after […] under hypoxic conditions by ELISA; assay type: cell-based
Target sequence in this assay (Q16665 whole entry, looked up): as above

[12] = target: T1, Hypoxia-inducible factor 1-alpha; assay: Inhibition of HIF-1alpha in human LNCAP cells assessed as decrease in VEGF secretion at 0.5 uM measured after 18 hrs under hypoxic conditions by ELISA; assay type: cell-based
Method in brief: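 LNCaP cells seeded 15 000/well in 96-well plates and incubated overnight at 37 °C. Medium then replaced with medium containing 0.1% charcoal-stripped FBS plus compound at 0.25, 0.5 or 1 μM, or DMSO control. Incubated 18 h at 1% O2. Supernatant diluted 2-fold and VEGF quantified by Quantikine ELISA. Values normalised per cell using CCK-8 viability. Triplicate experiments; exact Wilcoxon test with Hochberg correction.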

[13] = target: T1, Hypoxia-inducible factor 1-alpha; assay: Inhibition of hypoxia-induced HIF1alpha transcriptional activity in human LNCAP cells at 0.25 to 0.5 uM measured after 18 hrs by hypoxia response element-driven dual luciferase reporter gene assay relative to hypoxia control; assay type: cell-based
[14] = target: T1, Hypoxia-inducible factor 1-alpha; assay: Inhibition of hypoxia-induced HIF1alpha transcriptional activity in human HCT116 cells at 0.25 to 0.5 uM measured after 18 hrs by hypoxia response element-driven dual luciferase reporter gene assay relative to hypoxia control; assay type: cell-based; settings: HCT-116
Method in brief: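 HCT 116 cells seeded 50 000/well and cotransfected with 100 ng pGL4.42 (4×HRE-firefly luciferase) and 10 ng pRL-TK Renilla using Lipofectamine 2000. After 24 h, cells treated in medium with 0.1% FBS, compound 0.01–10 μM. Incubated 18 h at 0.5% O2 or normoxia. HRE:TK signal divided by the mean of the DMSO hypoxic controls gives fold-induction. Quadruplicate wells, triplicate experiments.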

[15] = target: T1, Hypoxia-inducible factor 1-alpha; assay: Inhibition of HIF-1alpha in human PC3 cells assessed as decrease in ENO1 mRNA expression level; assay type: cell-based; settings: PC-3
[16] = target: T1, Hypoxia-inducible factor 1-alpha; assay: Inhibition of HIF-1alpha in human PC3 cells assessed as decrease in VEGF mRNA expression level; assay type: cell-based; settings: PC-3
[17] = target: T1, Hypoxia-inducible factor 1-alpha; assay: Inhibition of HIF-1alpha in human PC3 cells assessed as decrease in LDHA mRNA expression level; assay type: cell-based; settings: PC-3

For Cn1c(C[C@H](N)C(=O)O)cnc1S[C@H]1[C@H]2C(=O)C=C3S[C@H]4C[C@]31C1=C(N4)C(=O)c3[nH]cc4c3C1=[N+]2CC4, the IC50 [1] was greater than 50 µM, the “inhibition (qualitative active call)” value [2] was “Active” and the Concentration causing inhibition [3] was 0.1 µM. The IC50 [4] was 2.2 µM, the IC50 [5] was greater than 10 µM and the inhibition [6] was “Active”. The “inhibition outcome (active/inactive)” value [7] was “Active”, the IC50 [8] was greater than 10 µM and the IC50 [9] was greater than 10 µM. The Concentration causing inhibition [10] was 0.5 µM.

With O=C1C2=C(C3=NCCc4c[nH]c1c43)[C@]1(C=C(Br)[C@H](O)C(Br)=C1)CCN2 the “inhibition (qualitative active call)” value [2] was “Active”, the Concentration causing inhibition [3] was 1 µM and the IC50 [4] was 35.2 µM. The IC50 [5] was greater than 10 µM, the “inhibition outcome (active/inactive)” value [7] was “Active” and the IC50 [8] was 5.1 µM. It also gave an IC50 [9] of 8.6 µM and a Concentration causing inhibition [10] of 10 µM.

In the case of O=C1C2=C3C4=[N+](CCc5c[nH]c1c54)[C@@H]1C(=O)C=C4S[C@@H](C[C@@]43[C@H]1O)N2, the IC50 [1] is reported as greater than 50 µM, the “inhibition (qualitative active call)” value [2] is reported as “Active” and the Concentration causing inhibition [3] is reported as 1 µM. The IC50 [4] was 0.73 µM, the IC50 [5] was 8.3 µM and the inhibition [11] was “Active”. The “inhibition outcome (active/inactive)” value [7] was “Active”, the IC50 [8] was 7.6 µM and the IC50 [9] was 6.2 µM. For the same compound, the Concentration causing inhibition [10] was 0.1 µM.

With CN1C(=O)[C@@]2(CO)SS[C@@]1(Cc1cn([C@]34C[C@@]56SS[C@](CO)(C(=O)N5[C@H]3Nc3ccccc34)N(C)C6=O)c3ccccc13)C(=O)N2C the inhibition [12] was “Active”, the IC50 [4] was 1.9 µM and the inhibition [13] was “Active”. For the same compound, the inhibition [14] was “Active”.

Nc1n[n+]([O-])c2ccccc2[n+]1[O-] [TIRAPAZAMINE] gave an IC50 [1] of 11.9 µM, an IC50 [8] of 47.7 µM and an IC50 [9] of 72.7 µM.

In the case of O=C1C=C(S[C@H]2[C@H]3C(=O)C=C4S[C@H]5C[C@]42C2=C(N5)C(=O)c4[nH]cc5c4C2=[N+]3CC5)[C@]2(C=C1Br)CCNC1=C2C2=NCCc3c[nH]c(c32)C1=O, the IC50 [1] is reported as 26.8 µM, the “inhibition (qualitative active call)” value [2] is reported as “Active” and the Concentration causing inhibition [3] is reported as 1 µM. The IC50 [4] was 2.4 µM, the IC50 [5] was greater than 10 µM and the “inhibition outcome (active/inactive)” value [7] was “Active”. The IC50 [8] was greater than 10 µM, the IC50 [9] was greater than 10 µM and the Concentration causing inhibition [10] was 0.1 µM.

With O=C1C(NC2Cc3cc(Br)c(O)cc3S2)=CC2=NCCc3c[nH]c1c32 (centres undefined) [MAKALUVAMINE F] the “inhibition (qualitative active call)” value [2] was “Active”, the Concentration causing inhibition [3] was 0.1 µM and the IC50 [4] was 8.3 µM. For the same compound, the IC50 [5] was greater than 10 µM, the “inhibition outcome (active/inactive)” value [7] was “Active” and the IC50 [8] was greater than 10 µM. For the same compound, the IC50 [9] was 7.2 µM and the Concentration causing inhibition [10] was 0.25 µM.

In the case of O=C1C=C2S[C@H]3C[C@]2(C=C1Br)C1=C(N3)C(=O)c2[nH]cc3c2C1=NCC3 [(+)-DISCORHABDIN B], the “inhibition (qualitative active call)” value [2] is reported as “Active”, the Concentration causing inhibition [3] is reported as 1 µM and the IC50 [4] is reported as 3.7 µM. The IC50 [5] was 7 µM, the “inhibition outcome (active/inactive)” value [7] was “Active” and the IC50 [8] was 1.8 µM. For the same compound, the IC50 [9] was 3.1 µM and the Concentration causing inhibition [10] was 0.1 µM.

In the case of CN1C(=O)[C@]23CC4=CC=C[C@H](O)[C@H]4N2C(=O)[C@@]1(CO)SS3, the inhibition [15] is reported as “Active”, the inhibition [16] is reported as “Active” and the inhibition [17] is reported as “Active”.

With O=C1C=C(SSC2=CC(=O)C(Br)=C[C@]23CCNC2=C3C3=NCCc4c[nH]c(c43)C2=O)[C@]2(C=C1Br)CCNC1=C2C2=NCCc3c[nH]c(c32)C1=O the “inhibition (qualitative active call)” value [2] was “Active”, the IC50 [4] was greater than 100 µM and the IC50 [5] was greater than 10 µM. The IC50 [8] was greater than 10 µM, the IC50 [9] was greater than 10 µM and the Concentration causing inhibition [10] was 0.1 µM.
